# MrgX1 antagonist = antagonists of human MrgX1 receptor | Q96LB2 | MRGX1-HEK293 calcium flux, Fluo-4, BAM8-22 antagonism; stronger effect = lower value | B-score at 10 µM | 310,000 tested, 1.3% active;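 active = calcium-response B-score plate-corrected more than 3 library SD below zero, starting fluorescence within 5 deviations, no agonist response on first addition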;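 note: peak minus trough fluorescence over baseline after final BAM8-22 challenge near maximal dose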
# Target sequence (Q96LB2 whole entry, looked up): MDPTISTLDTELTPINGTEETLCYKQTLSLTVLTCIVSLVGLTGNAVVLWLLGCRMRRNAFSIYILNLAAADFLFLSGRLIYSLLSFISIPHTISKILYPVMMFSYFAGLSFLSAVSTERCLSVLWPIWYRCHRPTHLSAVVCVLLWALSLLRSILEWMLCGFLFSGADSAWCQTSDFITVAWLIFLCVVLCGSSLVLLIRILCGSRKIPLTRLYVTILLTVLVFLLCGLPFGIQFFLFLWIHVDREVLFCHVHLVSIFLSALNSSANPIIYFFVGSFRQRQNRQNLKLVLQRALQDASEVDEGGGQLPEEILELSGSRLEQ
# MrgX1 PAM = allosterically activates human MrgX1 receptor signaling; Q96LB2; MrgX1-HEK293, Fluo-4 calcium flux, FDSS; stronger effect = higher value; B-score at 10 µM; 310,000 tested, 0.63% active;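 active = plate-corrected calcium response at least 3 library SD above typical, normal starting fluorescence, not activating the receptor alone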;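 note: compound read alongside a low EC10 to EC30 dose of BAM8-22 agonist; peak minus trough fluorescence over baseline measured at the second addition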
# MrgX1 ag = activates human MrgX1 receptor signaling; Q96LB2; MrgX1-HEK293 cells, Fluo-4 calcium fluorescence, agonist mode; stronger effect = higher value; B-score at 10 µM; 310,000 tested, 0.44% active; AID 588627;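 active = calcium response B-score plate-corrected fluorescence ratio at least 3 library SD, with starting fluorescence B-score inside 5 SD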
#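 Test system: Stable human MrgX1 HEK293 cell line | Schedule: Overnight plating before 1 h dye loading | Read-out basis: Baseline-normalised fluorescence change ratio, B-scored | Detection: Kinetic calcium dye fluorescence, Fluo-4 NW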
# RGS4 pot = potentiators or activators of RGS4. HEK293 M3R/inducible RGS4, carbachol calcium flux Fluo4; stronger effect = lower value. B-score at 10 µM. 310,000 tested, 0.92% active. AID 463111;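 active = B-score of the integrated calcium signal more than 4 SD below the library mean, with starting fluorescence not abnormally high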;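 note: negative B-score means reduced calcium response which marks RGS4 activation or potentiation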
#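 Test system: HEK293 cells with stable M3R and inducible RGS4; also added: carbachol at ECmax as muscarinic agonist stimulus; schedule: dye loading 30 min 37 °C, buffer rest 30 min RT; technique: kinetic calcium fluorescence imaging with Fluo4-AM dye, 2 µM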
# RGS4 inh = inhibitors of human RGS4 | P49798 | HEK293 M3R/RGS4 inducible, Fluo-4 calcium flux; stronger effect = higher value; triggered by carbachol at its EC20 | B-score at 10 µM | 310,000 tested, 0.45% active | AID 463165;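 active = B-score, a plate-corrected calcium signal, over three deviations above library mean, with baseline fluorescence within five deviations of library mean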;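 note: RGS4 expression induced by doxycycline in cells with stable M3 receptor; B-score is computed from the integrated fluorescence ratio over baseline after carbachol; higher B-score means a larger calcium signal and so more RGS4 inhibition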
# Target sequence (P49798 whole entry, looked up): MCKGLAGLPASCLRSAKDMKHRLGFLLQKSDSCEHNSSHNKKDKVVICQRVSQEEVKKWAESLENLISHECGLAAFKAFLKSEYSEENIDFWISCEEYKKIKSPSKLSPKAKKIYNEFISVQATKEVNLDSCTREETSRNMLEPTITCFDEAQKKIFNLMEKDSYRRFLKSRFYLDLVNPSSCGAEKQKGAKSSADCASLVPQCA
# RGS4 activ val = RGS4 activation, validation assay | shares compounds with RGS4 pot | HEK293 M3R/RGS4 inducible, carbachol calcium flux Fluo4 | inhibition, % at 10 µM | 1,100 tested, 89% active | AID 602282;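 active = inhibition above 3 SD of the buffer control wells, cut at about 41% in these data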;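 note: signal is the integrated peak-minus-minimum Fluo4 fluorescence over baseline ratio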
# M3R Ca counter = RGS4 activator counter-screen hit in non-induced cells; AID 602283; 1,100 tested, 82% active; HEK293 M3R non-induced RGS4, Fluo4 calcium flux; after carbachol challenge at its EC90; shares compounds with RGS4 pot; inhibition, % at 10 µM;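 active = inhibition exceeding 3 SD of buffer-only control wells, cut at about 26% in these data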;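 note: percent drop in integrated peak-minus-baseline over baseline Fluo4 ratio after carbachol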
# A number is an active result; i = inactive; nt = no result shown; ! = a repeat was not active. An excerpt weighted towards active compounds, which were near 3.5% of everything screened.
SMILES,MrgX1 antagonist,MrgX1 PAM,MrgX1 ag,RGS4 pot,RGS4 inh,RGS4 activ val,M3R Ca counter
O=C(NCC1CCN(c2ccc(S(=O)(=O)N3CCOCC3)cc2)CC1)c1ccc(Cl)cc1,i,i,i,-10.8,i,92.5,80.8
CN(C)CCNC(C(=O)Nc1cc(Cl)cc(Cl)c1)c1ccccc1 (stereo unspecified),i,i,i,-9.7,i,91,49
COc1ccc(-c2cc(OC)c3c(C)oc(C)c3c(=O)c2)cc1OC,i,i,i,i,i,nt,nt
Cc1csc(NC(=O)c2sc3nc(-c4cccs4)ccc3c2N)n1,i,i,93,-8.9,i,88,83
CSc1nc(C)cc(OCNC(=O)c2cccs2)n1,i,i,i,i,i,nt,nt
Cc1c(C(=O)N2CCN(c3ccc(F)cc3)CC2)sc2ncnc(N3CCN(c4ccccn4)CC3)c12,i,i,i,-8.9,i,92.0,83.8
Cc1cccc(NC(=S)NCC(c2cccnc2)N(C)C)c1 (stereo unspecified),i,i,i,i,i,nt,nt
O=C1C=C(c2ccccc2)CC(c2ccc(F)cc2)C1 (stereo unspecified),i,i,i,i,i,nt,nt
CC(C)CC(c1nnnn1Cc1cccs1)N1CCN(c2nc3ccccc3s2)CC1 (stereo unspecified),i,i,i,-12,i,92,71
Cc1ccc(N2CCN(C(=O)c3cc(COc4c(C)cccc4C)on3)CC2)c(C)c1,i,i,i,-7.7,i,70,32
CCC(=O)OCCNc1cc(SCCC(=O)OC)c2nonc2c1[N+](=O)[O-],i,i,i,i,i,nt,nt
Cc1ccc2cc(CN(CC3CCCO3)C(=O)c3cccs3)c(=O)[nH]c2c1 (stereo unspecified),i,i,i,i,i,nt,nt
Cc1cc2ncn(C(=O)c3c(-c4ccccc4Cl)noc3C)c2cc1C,i,i,i,-11,i,94,79
CCOC(=O)c1cc2sccc2n1CCCN1C(=O)c2ccccc2C1=O,i,i,i,-7.9,i,73,84
CCCCc1cn([C@@H](CCCCN)C(=O)N2CCNCC2)nn1,i,i,i,i,i,nt,nt
CC(C)(C)c1[nH]nc2c1C(Cc1ccccc1)C(C#N)=C(N)O2 (stereo unspecified),-5.1,i,i,-9.3,i,92.0,83.8
O=C(CNc1ccccc1)c1ccc([N+](=O)[O-])cc1,i,i,i,-11,i,76,84
COc1cc2nc(Nc3ccc(C)c(C)c3)nc(N)c2cc1OC,i,i,i,-10.2,i,61.0,i
CN1CCCC(C#CC(O)(c2ccccc2)c2ccccc2)C1 (stereo unspecified),i,i,i,-11,i,94,92
C/C(N)=C(/C#N)C(=O)CSc1nc2scc(-c3ccc(F)cc3)c2c(=O)n1C,i,i,i,i,i,nt,nt
Cc1cc(/C=C(/C#N)c2nc3ccccc3[nH]2)c(C)n1-c1cc(C(=O)O)cc(C(=O)O)c1,nt,nt,nt,-7.9,i,52,44
COC(=O)c1sc(-c2ccc(Cl)cc2)cc1NC(=O)CSCC(=O)O,i,i,i,i,i,nt,nt
COc1ccc(CN2CCNC(=O)C2CC(=O)N(C)Cc2nonc2C)c(F)c1 (stereo unspecified),i,i,i,i,i,nt,nt
COc1ccc(-c2cc(C(=O)N3CCN(c4cccc(C)c4C)CC3)c3ccccc3n2)cc1OC,i,i,i,-8.5,i,52,i
CCCNC(=O)c1ccccc1NC(=O)c1ccc2c(c1)NC(=O)C(C)S2 (stereo unspecified),i,i,i,-7.8,i,72,29
SMILES,MrgX1 antagonist,MrgX1 PAM,MrgX1 ag,RGS4 pot,RGS4 inh,RGS4 activ val,M3R Ca counter
Cc1cccc(NS(=O)(=O)c2ccc(C3CCCCC3)cc2)c1,i,i,i,-8.84,i,94.5,91.8
CC12COC3(C(=O)Nc4nccs4)CC1CCC32C (stereo unspecified),i,i,i,i,i,nt,nt
COc1ccccc1OCC(=O)OCC(=O)Nc1sccc1C(N)=O,i,i,i,i,i,nt,nt
CCN(CC)CCNC(=O)/C(=C/c1cn(C)c2ccccc12)NC(=O)c1ccc(OC)c(OC)c1,i,i,i,i,i,nt,nt
O=C(NCc1ccccc1)c1ccc(CS(=O)Cc2ccc(Cl)cc2)o1 (stereo unspecified),i,i,i,i,i,nt,nt
COc1ccc(Oc2ccc(NC(=O)c3ccccc3C)cc2)cc1,i,i,i,i,i,nt,nt
Cc1c(C(=O)N2CCN(c3ccccc3)CC2)sc2ncnc(N3CCN(c4ccccn4)CC3)c12,i,i,i,-9.69,i,80.5,48.3
CCn1ccnc1CN(C)C(=O)C1CCC(=O)N(Cc2cccc(C(F)(F)F)c2)C1 (stereo unspecified),i,i,i,i,i,nt,nt
COc1ccc(NC(=O)CSCC(=O)Nc2nnc(C)s2)cc1,i,i,i,i,i,nt,nt
Cc1nc2ccc(NC(=O)c3cccc(S(=O)(=O)N(C)c4ccccc4)c3)cc2s1,i,i,i,-8.9,i,88,69
COc1ccc2c(c1)C(c1ccc([N+](=O)[O-])cc1)=NNC(c1ccco1)=N2,i,i,i,i,i,nt,nt
COc1ccc(-c2nc3ccccc3nc2-c2ccccc2)cc1OC,i,i,i,i,i,nt,nt
COc1ccc(S(=O)(=O)NCc2ccco2)cc1NC(=O)c1ccccc1,i,i,i,i,i,nt,nt
N#CCC(=O)N/N=C/c1c(-c2ccccc2)n(-c2ccccc2)c2ccccc12,i,i,i,-12,i,86,50
CCOc1cc(C(=O)N2CCOCC2)ccc1OCc1ccccc1,i,i,i,i,i,nt,nt
CCCc1nc2oc3ccccc3c(=O)c2c(=O)n1CCCOC,i,i,i,i,i,nt,nt
Cc1c(NC(=O)CSc2ncccn2)c(=O)n(-c2ccccc2)n1C,i,i,i,i,i,nt,nt
CNS(=O)(=O)c1cccc(C(=O)OCc2cc(Cl)cc3c2OCOC3)c1,i,i,i,-8.6,i,i,i
CCN1CCN(C(=O)/C(C#N)=C/c2ccc(OC(F)F)cc2)CC1,i,i,i,i,i,nt,nt
COc1ccccc1NS(=O)(=O)c1cc(C(=O)NCc2ccncc2)ccc1C,i,i,i,i,i,nt,nt
O=C(NC1CCCCC1)C(c1ccccc1)N1CCCC1 (stereo unspecified),i,i,i,-8.82,i,94.5,64.3
Cc1cc2c3c([nH]c2cc1S(=O)(=O)NCc1ccc(CN2CCCCCC2)o1)CCCC3=O,i,i,i,-8.6,i,75,46

# From PubChem BioAssay
